Measured values: ChEMBL document CHEMBL3112463, “Synthesis and biological activity of polyalthenol and pentacyclindole analogues” (2014)
In brackets after ≈: the same amount, converted by molar mass.

Assays:
Type in all cases: functional
SW1573 = assay: Antiproliferative activity against human SW1573 cells assessed as growth inhibition after 48 hrs by SRB assay; conditions: SW1573, 48 h
Outline: (§1)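 Cells maintained at 37 °C, 5% CO₂ in medium with foetal calf serum and 2 mM L-glutamine. Trypsinized into antibiotic medium, >97% viable by trypan blue, plated at 10,000 cells/well. Triplicate dilutions from DMSO stocks (0.25% v/v DMSO control) added on day 1 for 48 h. TCA fixation (50%, 4 °C, 60 min), SRB stain, OD 492 nm corrected for medium-only blank.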

WiDr = assay: Antiproliferative activity against human WiDr cells assessed as growth inhibition after 48 hrs by SRB assay
Outline: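 WiDr cells seeded at 20,000 cells/well after trypsinization into antibiotic-containing medium (trypan blue viability >97%). Culture at 37 °C, 5% CO₂ with foetal calf serum and 2 mM L-glutamine. Exposure to triplicate compound dilutions from DMSO stocks (0.25% v/v DMSO control) started day 1, lasting 48 h. Fixed with ice-cold 50% TCA, 60 min at 4 °C, then SRB, OD 492 nm background-subtracted.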

A549 = assay: Antiproliferative activity against human A549 cells assessed as growth inhibition after 48 hrs by SRB assay; conditions: A549, 48 h
Outline: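 Cells kept in medium with foetal calf serum and 2 mM L-glutamine at 37 °C, 5% CO₂. Trypsinized, resuspended in penicillin/streptomycin medium, >97% trypan blue viability, seeded at 10,000 cells/well. Compounds from DMSO stocks (0.25% v/v DMSO control), triplicate dilutions, added day 1 for 48 h. Fixed with cold 50% TCA for 60 min at 4 °C, then SRB staining, OD 492 nm, background corrected.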

HeLa = assay: Antiproliferative activity against human HeLa cells assessed as growth inhibition after 48 hrs by SRB assay; outline: as §1
T47D = assay: Antiproliferative activity against human T47D cells assessed as growth inhibition after 48 hrs by SRB assay
Outline: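 T-47D cells grown at 37 °C, 5% CO₂ in serum- and 2 mM L-glutamine-containing medium. Trypsinized, viability >97% by trypan blue, seeded at 15,000 cells/well. Compounds added day 1 in triplicate dilutions (DMSO vehicle 0.25% v/v as control) for 48 h. Cold 50% TCA fixation 60 min at 4 °C, SRB read at 492 nm with blank correction.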

[1] = Antiproliferative activity against human HBL100 cells assessed as growth inhibition after 48 hrs by SRB assay; conditions: HBL-100, 48 h; outline: as §1
Staphylococcus aureus = assay: Antimicrobial activity against Staphylococcus aureus ATCC 29213 after 24 hrs by broth microdilution method; conditions: ATCC 29213, 24 h
Outline: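 Bacteria grown on nutrient agar at 35–37 °C for 24 h, then suspended in normal saline to approx. […] by matching to 0.5 McFarland standard. Broth microdilution in Mueller Hinton broth with growth and sterility controls, compounds first dissolved in DMSO.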

Compound	GI50 (SW1573) [µM]	GI50 (WiDr) [µM]	GI50 (A549) [µM]	GI50 (HeLa) [µM]	GI50 (T47D) [µM]	GI50 [1] [µM]	MIC (Staphylococcus aureus) [µM]
COC(=O)[C@@]1(C)CCC=C2[C@@H]1CC[C@@H](C)[C@]2(C)Cc1c(C=O)[nH]c2ccccc12	7.9	20	45	4.4	17	7.5	50 (≈ 19.7 µg/mL)
COC(=O)[C@@]1(C)CCC=C2[C@@H]1CC[C@@H](C)[C@]2(C)Cc1c(C)[nH]c2ccc(C)cc12	18	28	26	17	31	25	–
COC(=O)[C@@]1(C)CC[C@@H]2C3=C1CC[C@@H](C)[C@]3(C)C[C@@H]1c3ccccc3N[C@H]21	30	50	39	19	35	78	–
COC(=O)[C@@]1(C)CCC=C2[C@@H]1CC[C@@H](C)[C@]2(C)Cc1c(C)[nH]c2ccc(F)cc12	12	17	15	11	15	14	–
COC(=O)[C@@]1(C)CCC=C2[C@@H]1CC[C@@H](C)[C@]2(C)Cc1c(C)[nH]c2ccc(OC)cc12	15	17	16	12	21	16	–
COC(=O)[C@@]1(C)CCC=C2[C@@H]1CC[C@@H](C)[C@]2(C)Cc1c[nH]c2ccc(C)cc12	15	22	17	14	20	18	–
COC(=O)[C@@]1(C)CCC=C2[C@@H]1CC[C@@H](C)[C@]2(C)Cc1c[nH]c2ccc(OC)cc12	1.3	5.7	2.2	1.2	3.7	2.1	–
